# Measurements from ChEMBL document CHEMBL1649392, “Synthesis of substituted 3-amino-N-phenyl-1H-indazole-1-carboxamides endowed with antiproliferative activity” (Eur J Med Chem, 2011).
# What was measured:
# Format in all cases: functional
# [1] = system: RXF 393; test: Antiproliferative activity against human RXF393 cells after 48 hrs by sulforhodamine B assay; conditions: RXF 393, 48 h
# Procedure, shortened: (§1)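 NCI 60-cell-line panel covering nine cancer types (leukemia, non-small cell lung, colon, CNS, melanoma, ovarian, renal, prostate, breast). Compounds were first tested at a single dose, then in a five-dose screen (series starting 0.01, 0.1 …) if they met NCI threshold criteria. Reported per line: GI50 (molar concentration inhibiting 50% net growth), TGI (total growth inhibition) and LC50 (50% net cell death).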
# [2] = system: A498; test: Antiproliferative activity against human A498 cells after 48 hrs by sulforhodamine B assay; conditions: A498, 48 h; procedure, shortened: as §1
# [3] = system: HOP-92; test: Antiproliferative activity against human HOP92 cells after 48 hrs by sulforhodamine B assay; conditions: HOP-92, 48 h; procedure, shortened: as §1
# [4] = system: Malme-3M; test: Antiproliferative activity against human MALME-3M cells after 48 hrs by sulforhodamine B assay; procedure, shortened: as §1
# [5] = system: TK-10; test: Antiproliferative activity against human TK10 cells after 48 hrs by sulforhodamine B assay; conditions: TK-10, 48 h
# Procedure, shortened: (§2)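 NCI 60-cell-line panel screen: single dose 10 µM first, then 5-dose testing (0.01, 0.1, … molar series). For each line, GI50 is the molar concentration giving 50% inhibition of net cell growth, TGI gives total inhibition of net growth, and LC50 gives 50% net cell death. Method follows the NCI DTP protocol.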
# [6] = system: NCI-H522; test: Antiproliferative activity against human NCI-H522 cells after 48 hrs by sulforhodamine B assay; conditions: NCI-H522, 48 h; procedure, shortened: as §1
# [7] = system: BT-549; test: Antiproliferative activity against human BT549 cells after 48 hrs by sulforhodamine B assay; conditions: BT-549, 48 h; procedure, shortened: as §1
# [8] = system: NCI-H322M; test: Antiproliferative activity against human NCI-H322M cells after 48 hrs by sulforhodamine B assay; procedure, shortened: as §1
# [9] = system: ACHN; test: Antiproliferative activity against human ACHN cells after 48 hrs by sulforhodamine B assay; conditions: read-out: LC50 (the source's name); procedure, shortened: as §1
# [10] = system: UO-31; test: Antiproliferative activity against human UO31 cells after 48 hrs by sulforhodamine B assay; conditions: UO-31, 48 h; procedure, shortened: as §2
# [11] = system: T47D; test: Antiproliferative activity against human T47D cells after 48 hrs by sulforhodamine B assay; procedure, shortened: as §2
# [12] = system: KM12; test: Antiproliferative activity against human KM12 cells after 48 hrs by sulforhodamine B assay; conditions: KM12, 48 h; procedure, shortened: as §1
# [13] = system: SF-295; test: Antiproliferative activity against human SF295 cells after 48 hrs by sulforhodamine B assay; conditions: SF-295, 48 h; procedure, shortened: as §1
# [14] = system: HCC 2998; test: Antiproliferative activity against human HCC2998 cells after 48 hrs by sulforhodamine B assay; conditions: HCC 2998, 48 h; procedure, shortened: as §1
# [15] = system: DU-145; test: Antiproliferative activity against human DU145 cells after 48 hrs by sulforhodamine B assay; conditions: DU-145, 48 h, read-out: LC50 (the source's name); procedure, shortened: as §1
# [16] = system: SNB-75; test: Antiproliferative activity against human SNB75 cells after 48 hrs by sulforhodamine B assay; conditions: SNB-75, 48 h; procedure, shortened: as §1
# [17] = system: SK-MEL-28; test: Antiproliferative activity against human SK-MEL-28 cells after 48 hrs by sulforhodamine B assay; conditions: SK-MEL-28, 48 h; procedure, shortened: as §1
# [18] = system: U-251; test: Antiproliferative activity against human U251 cells after 48 hrs by sulforhodamine B assay; conditions: U-251, 48 h; procedure, shortened: as §2
# [19] = system: MDA-MB-231; test: Antiproliferative activity against human MDA-MB-231 cells after 48 hrs by sulforhodamine B assay; conditions: MDA-MB-231, 48 h, read-out: LC50 (the source's name); procedure, shortened: as §1
# [20] = read-out: LC50 (the source's name)
smiles,measurement,setting,value
Nc1nn(C(=O)Nc2ccc(Cc3ccccc3)cc2)c2ccccc12,TGI,[1],58.2 µM
same,CC50,[1]; [20],> 100 µM
same,TGI,[2],31.5 µM
same,CC50,[2]; [20],59.6 µM
same,LC50,[3],> 100 µM
same,TGI,[3],42.6 µM
same,LC50 (concentration causing 50% net cell death),[4],> 100 µM
same,TGI,[4],64.1 µM
same,TGI,[5],> 100 µM
same,CC50,[5]; [20],> 100 µM
same,GI50,[6],2.9 µM
same,LC50 (concentration causing 50% net cell death),[6],> 100 µM
same,TGI,[6],> 100 µM
same,TGI,[7],39.6 µM
same,CC50,[7]; [20],> 100 µM
same,TGI,[8],> 100 µM
same,CC50,[8]; [20],> 100 µM
same,CC50,[9],> 100 µM
same,TGI,[10],> 100 µM
same,CC50,[10]; [20],> 100 µM
same,LC50 (concentration giving 50% net cell death),[11],> 100 µM
same,TGI,[11],> 100 µM
same,TGI,[12],> 100 µM
same,CC50,[12]; [20],> 100 µM
same,GI50,[13],0.53 µM
same,LC50,[13],> 100 µM
same,TGI,[13],> 100 µM
same,TGI,[14],35.9 µM
same,CC50,[14]; [20],> 100 µM
same,CC50,[15],> 100 µM
same,GI50,[16],17 µM
same,LC50 (concentration causing 50% net cell death),[16],> 100 µM
same,TGI,[16],47.4 µM
same,TGI,[17],> 100 µM
same,CC50,[17]; [20],> 100 µM
same,LC50 (concentration giving 50% net cell death),[18],65.9 µM
same,TGI,[18],30.2 µM
same,CC50,[19],> 100 µM
